Results from ChEMBL document CHEMBL4346702, “Development of CXCR4 modulators based on the lead compound RB-108” (Eur J Med Chem, 2019).
Each block holds one compound with its values, some of them ahead of it. Active and inactive are the calls of the source. The rule behind the calls is not given here.

What was measured:
[1] = molecular target: C-X-C chemokine receptor type 4 (Homo sapiens) (UniProt P61073); assay: (§1) Competitive inhibition of biotinylated TN14003 binding to CXCR4 in human MDA-MB-231 cells preincubated for 10 mins followed by biotinylated-TN14003 addition measured after 30 mins by streptavidin-rhodamine staining based fluorescence microscopic analysis; type: cell-based
C-X-C chemokine receptor type 4 (Homo sapiens), sequence (P61073 whole entry): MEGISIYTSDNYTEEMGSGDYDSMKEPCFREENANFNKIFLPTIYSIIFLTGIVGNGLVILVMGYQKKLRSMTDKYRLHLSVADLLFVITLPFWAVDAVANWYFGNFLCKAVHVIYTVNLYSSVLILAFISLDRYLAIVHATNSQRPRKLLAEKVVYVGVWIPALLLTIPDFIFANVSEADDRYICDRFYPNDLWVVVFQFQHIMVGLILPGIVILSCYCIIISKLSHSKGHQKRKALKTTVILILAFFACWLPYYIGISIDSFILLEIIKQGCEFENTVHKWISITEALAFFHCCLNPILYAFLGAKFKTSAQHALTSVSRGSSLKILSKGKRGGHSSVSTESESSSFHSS
Procedure, shortened: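 MDA-MB-231 cells, 2 × 10⁴ per well, seeded two days ahead. Compound (1, 10, 100 or 1000 nM) added for 10 min at room temperature, then fixed in ice-cold 4% paraformaldehyde and rehydrated in PBS. Biotinylated TN14003 0.05 μg/mL for 30 min at RT, PBS washes, streptavidin-rhodamine (1:150) 30 min at RT. Read by fluorescence microscopy. EC = lowest concentration reducing rhodamine staining versus control.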

Mus musculus [2] = assay: Antiinflammatory activity in C57BL/6J mouse assessed as inhibition of carrageenan-induced paw edema at 10 mg/kg, ip daily dosed 30 mins after carrageenan challenge and measured 74 hrs carrageenan challenge and 2 hrs post last dose by caliper method relative to control; type: functional
Procedure, shortened: (§2)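 Female C57BL/6J mice, five per group; 50 μL λ-carrageenan (1% w/v in saline) injected subcutaneously into one hind paw, 50 μL saline into the other as non-inflamed control. Vehicle-only i.p. controls. Sacrifice 74 h after challenge and 2 h after last dose. Paw thickness measured palm to back with caliper. Edema = injected minus contralateral paw. Suppression % = treated versus control group.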

[3] = molecular target: C-X-C chemokine receptor type 4 (Homo sapiens) (UniProt P61073); assay: Inhibition of CXCR4-mediated chemotaxis in human MDA-MB-231 cells assessed as reduction in CXCL12alpha-induced cell invasion incubated for 22 hrs by hematoxylin/eosin dye-based matrigel assay relative to control; conditions: concentration not given here
Procedure, shortened: (§3)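 Matrigel invasion chamber with MDA-MB-231 cells. Compound (100 nM) added to cells before seeding in the top chamber; CXCL12α 200 ng/mL in the bottom chamber as chemoattractant, serum-free medium. Incubated 22 h. Non-invading cells swabbed off; invaded cells fixed in methanol and H&E stained, then counted. Inhibition relative to untreated invasion.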

[4] = molecular target: C-X-C chemokine receptor type 4 (Homo sapiens) (UniProt P61073); assay: Inhibition of CXCR4-mediated chemotaxis in human MDA-MB-231 cells assessed as reduction in CXCL12alpha-induced cell invasion at 100 nM incubated for 22 hrs by hematoxylin/eosin dye-based matrigel assay relative to control; procedure, shortened: as §3
[5] = molecular target: C-X-C chemokine receptor type 4 (Homo sapiens) (UniProt P61073); assay: as §1, with “Potency index, Ratio of EC for AMD3100 to EC for test compound for” for “Competitive”; type: cell-based
MCF-10A = assay: Cytotoxicity against human MCF10A cells at 100 uM incubated for 24 hrs by CellTiter-96AQ based MTT assay; type: cell-based
Procedure, shortened: (§4)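 Cells seeded at 3000 per well and grown 24 h at 37 °C in CO₂. Treated with compound for 24 h at 37 °C, top concentration 100 μM. CellTiter 96AQ reagent added for 2 h more, then absorbance read at 490 nm.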

Mus musculus [6] = assay: Antiinflammatory activity in C57BL/6J mouse assessed as reduction of carrageenan-induced inflammation and tissue damage in paw by measuring edema volume and thickness at 10 mg/kg, ip daily dosed 30 mins after carrageenan challenge and measured 74 hrs carrageenan challenge and 2 hrs post last dose by H and E staining based histopathological analysis; type: functional, organism-based
[7] = Half life in Sprague-Dawley rat at 10 mg/kg, ig measured for 5 min to 6 hrs by LC/MS/MS analysis; type: ADME, organism-based; conditions: in vivo, po
Procedure, shortened: (§5)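 Two male SD rats given 10 mg/kg intragastrically in 10% DMSO/90% PBS. Blood drawn at 5, 15, 30 min and 1, 2, 4, 6 h, centrifuged 4000 rpm for 5 min at 4 °C. Protein precipitation, then LC/MS/MS in SRM mode with internal standard. Parameters from noncompartmental analysis of plasma concentration-time data.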

[8] = Tmax in Sprague-Dawley rat at 10 mg/kg, ig measured for 5 min to 6 hrs by LC/MS/MS analysis; type: ADME, organism-based; conditions: in vivo, po; procedure, shortened: as §5
Mus musculus [9] = assay: Antiinflammatory activity in C57BL/6J mouse assessed as reduction in carrageenan-induced accumulation of inflammatory cells in paw tissue at 10 mg/kg, ip daily dosed 30 mins after carrageenan challenge and measured 74 hrs carrageenan challenge and 2 hrs post last dose by H and E staining based histopathological analysis; type: functional, organism-based
SK-BR-3 = assay: Cytotoxicity against human SKBR3 cells at 100 uM incubated for 24 hrs by CellTiter-96AQ based MTT assay; type: cell-based; conditions: sk-br-3, 24 h; procedure, shortened: as §4
Mus musculus [10] = assay: Antiinflammatory activity against carrageenan-induced paw oedema in C57BL/6J mouse assessed as paw swollen thickness at 10 mg/kg, ip daily dosed 30 mins after carrageenan challenge and measured 74 hrs carrageenan challenge and 2 hrs post last dose by caliper method (reference value: 0.68 millimeter); type: functional; procedure, shortened: as §2
MDA-MB-231 = assay: Cytotoxicity against human MDA-MB-231 cells at 100 uM incubated for 24 hrs by CellTiter-96AQ based MTT assay; type: cell-based; conditions: mda-mb-231, 24 h; procedure, shortened: as §4
Mus musculus [11] = assay: Antiinflammatory activity against carrageenan-induced paw oedema in C57BL/6J mouse assessed as hind paw thickness at 10 mg/kg, ip daily dosed 30 mins after carrageenan challenge and measured 74 hrs carrageenan challenge and 2 hrs post last dose by caliper method (reference value: 3.05 millimeter); type: functional; procedure, shortened: as §2

EC [1]: 1000 nM
Compound: O=C(NCc1ccc(CNS(=O)(=O)c2ccc([N+](=O)[O-])cc2)cc1)c1ccc(F)cc1

Compound: Cc1ccc(S(=O)(=O)NCc2ccc(CNC(=O)c3ccc(F)cc3)cc2)cc1
inhibition in vivo at 10 mg/kg (Mus musculus [2]): 30%
inhibition [3]: 65%

EC [1]: 10 nM
Compound: O=C(NCc1ccc(CNS(=O)(=O)c2ccccc2F)cc1)c1ccc(F)cc1

EC [1]: 1000 nM
Compound: O=C(NCc1ccc(CNS(=O)(=O)c2cccc3ccccc23)cc1)c1ccc(F)cc1

EC [1]: 100 nM
Compound: O=C(NCc1ccc(CNS(=O)(=O)c2ccc(-c3ccc(F)cc3)cc2)cc1)c1ccc(F)cc1

EC [1]: 100 nM
Compound: Cc1ccccc1S(=O)(=O)NCc1ccc(CNC(=O)c2ccc(F)cc2)cc1

EC [1]: 1 nM
Compound: O=C(NCc1ccc(CNS(=O)(=O)c2cccc(Cl)c2)cc1)c1ccc(F)cc1
inhibition [4]: 95%
inhibition in vivo at 10 mg/kg (Mus musculus [2]): 20%

EC [1]: 1000 nM
Compound: O=C(NCc1ccc(CNS(=O)(=O)c2ccccc2Cl)cc1)c1ccc(F)cc1

EC [1]: 1 nM
Compound: O=C(NCc1ccc(CNS(=O)(=O)c2ccc(F)cc2)cc1)c1ccc(F)cc1

EC [1]: 1000 nM
Compound: O=C(NCc1ccc(CNS(=O)(=O)c2cccnc2)cc1)c1ccc(F)cc1

EC [1]: 100 nM
Compound: O=C(NCc1ccc(CNS(=O)(=O)c2ccc(Cl)cc2)cc1)c1ccc(F)cc1

EC [1]: 10 nM
Compound: O=C(NCc1ccc(CNS(=O)(=O)c2ccc(F)c(F)c2)cc1)c1ccc(F)cc1

EC [1]: 100 nM
Compound: O=C(NCc1ccc(CNS(=O)(=O)c2cccc(C(F)(F)F)c2)cc1)c1ccc(F)cc1
inhibition [4]: 93%
inhibition in vivo at 10 mg/kg (Mus musculus [2]): 20%

EC [1]: 1000 nM
Compound: O=C(NCc1ccc(CNS(=O)(=O)c2cccc(F)c2)cc1)c1ccc(F)cc1

EC [1]: 1 nM
Compound: Cc1cccc(S(=O)(=O)NCc2ccc(CNC(=O)c3ccc(F)cc3)cc2)c1

EC [1]: 10 nM
Ratio [5]: 100
Compound: O=C(NCc1ccc(CNS(=O)(=O)c2ccc(CN3CCOCC3)cc2)cc1)c1ccc(F)cc1
inhibition [4]: 82%
inhibition in vivo at 10 mg/kg (Mus musculus [2]): 20%

EC [1]: 10 nM
t1/2 [7]: 4.77 h
Tmax [8]: 0.25 h
Compound: O=C(NCc1ccc(CNS(=O)(=O)c2ccc3c(c2)CCO3)cc1)c1ccc(F)cc1
Activity (MCF-10A): Non-Toxic
inhibition (Mus musculus [6]): Active
inhibition (Mus musculus [9]): Active
inhibition [4]: 83%
Activity (SK-BR-3): Non-Toxic
Activity (Mus musculus [10]): 0.21 mm
inhibition in vivo at 10 mg/kg (Mus musculus [2]): 43%
Activity (MDA-MB-231): Non-Toxic
Activity (Mus musculus [11]): 2.64 mm

EC [1]: 1 nM
Ratio [5]: 1000
Compound: CCN(CC)Cc1ccc(S(=O)(=O)NCc2ccc(CNC(=O)c3ccc(F)cc3)cc2)cc1

EC [1]: > 1000 nM
Compound: Cc1ccc(S(=O)(=O)NCc2ccc(CNC(=O)c3ccc(F)nc3)cc2)cc1

EC [1]: 1 nM
Ratio [5]: 1000
Compound: O=C(NCc1ccc(CNS(=O)(=O)c2ccc(CN3CCCC3)cc2)cc1)c1ccc(F)cc1
inhibition [4]: 92%
inhibition in vivo at 10 mg/kg (Mus musculus [2]): 20%

EC [1]: 1000 nM
Compound: Cc1ccc(S(=O)(=O)NCc2ccc(CNC(=O)c3ccc(F)cn3)cc2)cc1
